The source of these data is ChEMBL document CHEMBL3588805, “Characterization and Biological Activities of Ocellatin Peptides from the Skin Secretion of the Frog Leptodactylus pustulatus” (J Nat Prod, 2015).

One data set concerns Klebsiella pneumoniae. Briefly: Antibacterial activity against Klebsiella pneumoniae ATCC 700603 assessed as inhibition of visible bacterial growth incubated at 37 degC for 24 hrs by CLSI protocol based method. In kind it is functional. The note with it: ATCC 700603, 24 h. An outline of the steps:
(§1)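 Broth microdilution per CLSI 2012. Strains grown at 37 °C in Mueller-Hinton broth to log phase (1 × 10^8 CFU/mL). Peptide 2-fold serial dilutions, 6.25–800 μg/mL, in Mueller-Hinton broth; final inoculum 5 × 10^5 CFU/mL per well. Aerobic incubation 24 h at 37 °C. MIC is the lowest concentration with no visible growth (A600 < 0.05). Meropenem control for Gram-negatives, oxacillin for S. aureus. Triplicate, two independent experiments.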

A short description of data set [1]: Cytotoxicity against mouse NIH/3T3 cells at antibacterial MIC (Escherichia coli ATCC 25922) assessed as reduction in cell index incubated for 60 hrs. Particulars: nih3t3, 60 h. The data set is classed as cell-based.
In the next data set the test system is Escherichia coli. Briefly: Antibacterial activity against Escherichia coli ATCC 25922 assessed as inhibition of visible bacterial growth incubated at 37 degC for 24 hrs by CLSI protocol based method. The data set is classed as functional. Particulars: ATCC 25922, 24 h. Put shortly:
as §1

Data set [2] can be described thus: Toxicity in human RBC assessed as induction of hemolysis at 800 ug/mL incubated for 1 hr at 37 degC. In kind it is cell-based, Erythrocyte. Particulars: human red blood cells (RBC), read-out: Activity. An outline of the steps: (§2)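 Human RBCs collected in EDTA (1.8 mg/mL), washed three times, resuspended in 0.85% saline, mixed with an equal volume of peptide solution (100–800 μg/mL). 1 h at 37 °C, centrifuged at 10000g for 1 min, supernatant absorbance read at 550 nm. Saline and 0.1% (v/v) Triton X as 0 and 100% controls. % hemolysis = (A peptide − A saline)/(A Triton − A saline) × 100.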

Another data set relates to Staphylococcus aureus. Briefly: Antibacterial activity against Staphylococcus aureus […] assessed as inhibition of visible bacterial growth incubated at 37 degC for 24 hrs by CLSI protocol based method. In kind it is functional. An outline of the steps: as §1
The nature of data set [3]: Toxicity in human RBC assessed as induction of hemolysis at antibacterial MIC (Escherichia coli ATCC 25922) incubated for 1 hr at 37 degC. In kind it is cell-based, Erythrocyte. Particulars: human red blood cells (RBC), read-out: Activity. Put shortly:
as §2

For another data set, the system named is Salmonella enterica. Briefly: Antibacterial activity against Salmonella choleraesuis ATCC 14028 assessed as inhibition of visible bacterial growth incubated at 37 degC for 24 hrs by CLSI protocol based method. The data set is classed as functional. The note with it: ATCC 14028, 24 h. An outline of the steps: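 Strain grown at 37 °C in Mueller-Hinton broth to log phase (1 × 10^8 CFU/mL). Broth microdilution per CLSI (2012) with 2-fold peptide dilutions in Mueller-Hinton broth, 6.25–800 μg/mL, final inoculum 5 × 10^5 CFU/mL. Incubated 24 h, 37 °C, aerobic. MIC is the lowest concentration giving absorbance below 0.05 at 600 nm. Meropenem control. Triplicate, two independent experiments.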

Converted amounts (≈) assume the structure as drawn. Where a SMILES comes first, the peptide text is derived from it.

Usually MIC stands for the lowest concentration found to suppress growth. Turning to `CC[C@H](C)[C@H](NC(=O)[C@H](CCCCN)NC(=O)CNC(=O)[C@H](CCSC)NC(=O)[C@H](C)NC(=O)[C@H](Cc1cnc[nH]1)NC(=O)[C@H](C)NC(=O)[C@@H](NC(=O)[C@H](CC(C)C)NC(=O)[C@H](CCC(N)=O)NC(=O)[C@H](CCCCN)NC(=O)CNC(=O)[C@H](C)NC(=O)[C@H](CC(=O)O)NC(=O)[C@H](CCCCN)NC(=O)[C@@H](NC(=O)[C@@H](NC(=O)[C@H](CC(=O)O)NC(=O)[C@H](Cc1ccccc1)NC(=O)[C@@H](NC(=O)CN)C(C)C)[C@@H](C)CC)[C@@H](C)CC)C(C)C)C(=O)N[C@@H](C)C(=O)N[C@@H](CCC(=O)O)C(=O)N[C@@H](CCCCN)C(=O)N[C@H](C(N)=O)C(C)C` (H-GVFDIIKDAGKQLVAHAMGKIAEKV-NH2), the MIC with Klebsiella pneumoniae was over 300 µM; with Escherichia coli it was 300 µM (≈ 791 µg/mL); in the data set with Staphylococcus aureus, over 300 µM; in the data set with Salmonella enterica, over 300 µM. The Activity result in data set [1] is on record as “Non-toxic”. Also, the hemolysis at 1 h, 800 ug/mL in data set [2] came to 1.98%. Also, in data set [3], the hemolysis at 1 h was determined as 1.98%.

For `CC[C@H](C)[C@H](NC(=O)[C@H](CCCCN)NC(=O)CNC(=O)[C@H](CCSC)NC(=O)[C@H](C)NC(=O)[C@H](Cc1cnc[nH]1)NC(=O)[C@H](C)NC(=O)[C@@H](NC(=O)[C@H](CC(C)C)NC(=O)[C@H](CCC(N)=O)NC(=O)[C@H](CCCCN)NC(=O)CNC(=O)[C@H](C)NC(=O)CNC(=O)[C@H](CCCCN)NC(=O)[C@@H](NC(=O)[C@@H](NC(=O)[C@H](CC(=O)O)NC(=O)[C@H](Cc1ccccc1)NC(=O)[C@@H](NC(=O)CN)C(C)C)[C@@H](C)CC)[C@@H](C)CC)[C@@H](C)CC)C(=O)N[C@@H](C)C(=O)N[C@@H](CCC(=O)O)C(=O)N[C@@H](CCCCN)C(=O)N[C@H](C(N)=O)C(C)C` (H-GVFDIIKGAGKQLIAHAMGKIAEKV-NH2), the MIC in the data set with Klebsiella pneumoniae was 310 µM (≈ 804 µg/mL); in the data set with Escherichia coli, 80 µM (≈ 208 µg/mL); in the data set on Staphylococcus aureus, over 310 µM; with Salmonella enterica, 310 µM (≈ 804 µg/mL). Also, the Activity result in data set [1] is “Non-toxic”. Besides, in data set [2], the hemolysis at 1 h, 800 ug/mL amounted to 4.29%. In addition, the hemolysis at 1 h in data set [3] came to 0.19%.

In the case of `CC[C@H](C)[C@H](NC(=O)[C@H](CCCCN)NC(=O)CNC(=O)[C@H](CCSC)NC(=O)[C@H](C)NC(=O)[C@H](Cc1cnc[nH]1)NC(=O)[C@H](C)NC(=O)[C@@H](NC(=O)[C@H](CC(C)C)NC(=O)[C@H](CCC(N)=O)NC(=O)[C@H](CCCNC(=N)N)NC(=O)CNC(=O)[C@H](C)NC(=O)[C@H](CC(=O)O)NC(=O)[C@H](CCCCN)NC(=O)[C@@H](NC(=O)[C@@H](NC(=O)[C@H](CC(=O)O)NC(=O)[C@H](Cc1ccccc1)NC(=O)[C@@H](NC(=O)CN)C(C)C)[C@@H](C)CC)[C@@H](C)CC)C(C)C)C(=O)N[C@@H](C)C(=O)N[C@@H](CCC(=O)O)C(=O)N[C@@H](CCCCN)C(=O)N[C@H](C(N)=O)C(C)C` (H-GVFDIIKDAGRQLVAHAMGKIAEKV-NH2), the MIC with Klebsiella pneumoniae was over 300 µM; in the data set on Escherichia coli, 300 µM (≈ 800 µg/mL); in the data set with Staphylococcus aureus, over 300 µM; in the data set on Salmonella enterica, over 300 µM. The Activity entry in data set [1] was “Non-toxic”. In data set [2], the hemolysis at 1 h, 800 ug/mL was 4.05%. For the same compound, the hemolysis at 1 h in data set [3] stood at 4.05%.

For `CC[C@H](C)[C@H](NC(=O)[C@H](CC(C)C)NC(=O)[C@H](CCC(N)=O)NC(=O)[C@H](CCCCN)NC(=O)CNC(=O)[C@H](C)NC(=O)CNC(=O)[C@H](CCCCN)NC(=O)[C@@H](NC(=O)[C@@H](NC(=O)[C@H](CC(=O)O)NC(=O)[C@H](Cc1ccccc1)NC(=O)[C@@H](NC(=O)CN)C(C)C)[C@@H](C)CC)[C@@H](C)CC)C(=O)N[C@@H](C)C(=O)N[C@@H](Cc1cnc[nH]1)C(=O)N[C@@H](C)C(=O)N[C@@H](CCSC)C(=O)N[C@@H](CCC(=O)O)C(=O)N[C@@H](CCCCN)C(=O)N[C@H](C(=O)N[C@@H](C)C(=O)N[C@@H](CCC(=O)O)C(=O)N[C@@H](CCCCN)C(=O)N[C@H](C(=O)NCC(=O)N[C@@H](CC(C)C)C(=O)N[C@@H](CC(N)=O)C(=O)N[C@@H](CCCCN)C(=O)N[C@@H](CC(=O)O)C(=O)NCC(=O)N[C@@H](CC(N)=O)C(=O)O)C(C)C)[C@@H](C)CC` (H-GVFDIIKGAGKQLIAHAMEKIAEKVGLNKDGN-OH), the MIC in the data set with Klebsiella pneumoniae was over 240 µM; with Escherichia coli it was 120 µM (≈ 404 µg/mL); with Staphylococcus aureus it was over 240 µM; in the data set with Salmonella enterica, over 240 µM. The Activity result in data set [1] is listed as “Non-toxic”. Also, the hemolysis at 1 h, 800 ug/mL in data set [2] turned out to be 0.69%. Moreover, the hemolysis at 1 h in data set [3] was 0%.

As to `CC[C@H](C)[C@H](NC(=O)[C@H](C)NC(=O)[C@H](Cc1cnc[nH]1)NC(=O)[C@H](C)NC(=O)[C@@H](NC(=O)[C@H](CC(C)C)NC(=O)[C@H](CC(=O)O)NC(=O)[C@H](CCCCN)NC(=O)CNC(=O)[C@H](C)NC(=O)CNC(=O)[C@H](CCCCN)NC(=O)[C@@H](NC(=O)[C@@H](NC(=O)[C@H](CC(=O)O)NC(=O)[C@@H](NC(=O)[C@@H](NC(=O)CN)C(C)C)[C@@H](C)CC)[C@@H](C)CC)[C@@H](C)CC)[C@@H](C)CC)C(=O)NCC(=O)N[C@@H](CCCCN)C(=O)N[C@@H](CC(C)C)C(=O)N[C@@H](C)C(=O)N[C@@H](CCC(=O)O)C(=O)N[C@@H](CCCCN)C(=O)N[C@H](C(N)=O)C(C)C` (H-GVIDIIKGAGKDLIAHAIGKLAEKV-NH2), the MIC was over 320 µM in the data set on Klebsiella pneumoniae, 320 µM (≈ 809 µg/mL) in the data set with Escherichia coli, over 320 µM with Staphylococcus aureus and over 320 µM with Salmonella enterica. Also, the Activity result in data set [1] is reported as “Non-toxic”. Besides, the hemolysis at 1 h, 800 ug/mL in data set [2] stood at 0.69%. Also, the hemolysis at 1 h in data set [3] stood at 0.69%.

Consider `CC[C@H](C)[C@H](NC(=O)[C@H](CCCCN)NC(=O)CNC(=O)[C@@H](NC(=O)[C@H](C)NC(=O)[C@H](Cc1cnc[nH]1)NC(=O)[C@H](C)NC(=O)[C@@H](NC(=O)[C@H](CC(C)C)NC(=O)[C@H](CCC(N)=O)NC(=O)[C@H](CCCCN)NC(=O)CNC(=O)[C@H](C)NC(=O)[C@H](CC(=O)O)NC(=O)[C@H](CCCCN)NC(=O)[C@@H](NC(=O)[C@@H](NC(=O)[C@H](CC(=O)O)NC(=O)[C@H](Cc1ccccc1)NC(=O)[C@@H](NC(=O)CN)C(C)C)[C@@H](C)CC)[C@@H](C)CC)C(C)C)[C@@H](C)O)C(=O)N[C@@H](C)C(=O)N[C@@H](CCC(=O)O)C(=O)N[C@@H](CCCCN)C(=O)N[C@H](C(N)=O)C(C)C` (H-GVFDIIKDAGKQLVAHATGKIAEKV-NH2), for which the MIC in the data set with Klebsiella pneumoniae, in the data set on Escherichia coli, with Staphylococcus aureus and in the data set with Salmonella enterica was over 310 µM throughout. Moreover, in data set [1], the Activity result is recorded as “Non-toxic”. Besides, the hemolysis at 1 h, 800 ug/mL in data set [2] was 0%. Moreover, in data set [3], the hemolysis at 1 h was determined as 0%.

Take `CC[C@H](C)[C@H](NC(=O)[C@H](CCCCN)NC(=O)CNC(=O)[C@H](CCSC)NC(=O)[C@H](C)NC(=O)[C@H](CCCNC(=N)N)NC(=O)[C@H](C)NC(=O)[C@@H](NC(=O)[C@H](CC(C)C)NC(=O)[C@H](CCC(N)=O)NC(=O)[C@H](CCCCN)NC(=O)CNC(=O)[C@H](C)NC(=O)CNC(=O)[C@H](CCCCN)NC(=O)[C@@H](NC(=O)[C@@H](NC(=O)[C@H](CC(=O)O)NC(=O)[C@H](Cc1ccccc1)NC(=O)[C@@H](NC(=O)CN)C(C)C)[C@@H](C)CC)[C@@H](C)CC)[C@@H](C)CC)C(=O)N[C@@H](C)C(=O)N[C@@H](CCC(=O)O)C(=O)N[C@@H](CCCCN)C(=O)N[C@H](C(=O)NCC(=O)N[C@@H](CC(C)C)C(=O)N[C@@H](CC(N)=O)C(=O)N[C@@H](CCCCN)C(=O)N[C@@H](CC(=O)O)C(=O)NCC(=O)N[C@@H](CC(N)=O)C(=O)O)C(C)C` (H-GVFDIIKGAGKQLIARAMGKIAEKVGLNKDGN-OH): the MIC stood at 240 µM (≈ 795 µg/mL) in the data set on Klebsiella pneumoniae, 60 µM (≈ 199 µg/mL) in the data set on Escherichia coli, 240 µM (≈ 795 µg/mL) with Staphylococcus aureus and 240 µM (≈ 795 µg/mL) with Salmonella enterica. In addition, in data set [1], the Activity result is “Non-toxic”. The hemolysis at 1 h, 800 ug/mL in data set [2] came to 8.09%. For the same compound, the hemolysis at 1 h in data set [3] was 0%.
